Measurements taken from ChEMBL document CHEMBL1154945, “Decahydroisoquinoline derivatives as novel non-peptidic, potent and subtype-selective somatostatin sst(3) receptor antagonists” (Bioorg Med Chem Lett, 2010).

Columns and labels:
[1] = molecular target: T1, Somatostatin receptor type 3 (Homo sapiens, UniProt P32745); assay: Binding affinity to human SST3 receptor
[2] = molecular target: Somatostatin receptor type 1 (Homo sapiens, UniProt P30872); assay: Binding affinity to human SST1 receptor
Homo sapiens [3] = species: Homo sapiens; assay: Selectivity for human SST3 over human SST1
[4] = molecular target: Somatostatin receptor type 1 (Rattus norvegicus, UniProt P28646); assay: Displacement of [125I]SRIF-14 from rat cortex membrane SST1 receptor
[5] = molecular target: Somatostatin receptor type 2 (Rattus norvegicus, UniProt P30680); assay: Displacement of [125I]SRIF-14 from rat cortex membrane SST2 receptor
[6] = molecular target: Somatostatin receptor type 2 (Homo sapiens, UniProt P30874); assay: Binding affinity to human SST2 receptor
[7] = molecular target: Somatostatin receptor type 4 (Homo sapiens, UniProt P31391); assay: Binding affinity to human SST4 receptor
[8] = molecular target: Somatostatin receptor type 5 (Homo sapiens, UniProt P35346); assay: Binding affinity to human SST5 receptor
Homo sapiens [9] = species: Homo sapiens; assay: Selectivity for human SST3 over human SST2
Homo sapiens [10] = species: Homo sapiens; assay: Selectivity for human SST3 over human SST5
Homo sapiens [11] = species: Homo sapiens; assay: Selectivity for human SST3 over human SST4
[12] = molecular target: Somatostatin receptor type 3 (Mus musculus, UniProt P30935); assay: Displacement of [125I]SRIF-28 from mouse recombinant SST3 receptor
How it was run: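 Radioligand binding on recombinant mouse sst3 receptors with 125I-SRIF28 as tracer; pKD reported, n = 3.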

[13] = molecular target: T2, 5-hydroxytryptamine receptor 2C (Homo sapiens, UniProt P28335); assay: Binding affinity to 5HT2C receptor
T2 sequence (P28335 whole entry): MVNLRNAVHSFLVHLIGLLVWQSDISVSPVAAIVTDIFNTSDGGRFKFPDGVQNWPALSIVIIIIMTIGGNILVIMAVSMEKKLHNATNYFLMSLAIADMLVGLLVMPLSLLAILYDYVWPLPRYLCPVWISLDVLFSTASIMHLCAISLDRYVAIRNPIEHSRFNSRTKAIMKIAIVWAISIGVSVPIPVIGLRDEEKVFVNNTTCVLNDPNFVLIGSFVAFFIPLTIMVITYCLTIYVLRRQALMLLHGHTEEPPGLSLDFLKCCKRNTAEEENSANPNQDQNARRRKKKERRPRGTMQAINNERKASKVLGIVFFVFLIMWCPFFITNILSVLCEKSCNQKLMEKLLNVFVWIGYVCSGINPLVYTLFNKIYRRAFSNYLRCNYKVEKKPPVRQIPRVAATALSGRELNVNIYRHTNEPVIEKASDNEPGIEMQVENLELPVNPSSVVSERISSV

[14] = molecular target: T3, Alpha-1A adrenergic receptor (Homo sapiens, UniProt P35348); assay: Binding affinity to Alpha-1A adrenergic receptor
T3 sequence (P35348 whole entry): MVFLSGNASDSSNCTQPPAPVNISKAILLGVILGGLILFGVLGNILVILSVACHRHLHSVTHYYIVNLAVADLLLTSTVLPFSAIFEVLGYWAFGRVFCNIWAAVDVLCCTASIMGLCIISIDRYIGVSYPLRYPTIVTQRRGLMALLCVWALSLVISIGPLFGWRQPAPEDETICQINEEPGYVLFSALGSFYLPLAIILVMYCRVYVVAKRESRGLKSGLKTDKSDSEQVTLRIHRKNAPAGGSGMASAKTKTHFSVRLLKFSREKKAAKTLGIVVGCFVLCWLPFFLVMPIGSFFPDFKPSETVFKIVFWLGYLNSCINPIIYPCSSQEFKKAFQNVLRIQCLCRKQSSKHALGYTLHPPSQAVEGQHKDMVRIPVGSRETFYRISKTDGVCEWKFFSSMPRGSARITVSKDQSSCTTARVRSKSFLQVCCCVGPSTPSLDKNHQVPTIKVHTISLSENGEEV

D(2) dopamine receptor = D(2) dopamine receptor (Homo sapiens, UniProt P14416); assay: Binding affinity to dopamine D2 receptor
[15] = molecular target: T1, Somatostatin receptor type 3; assay: Antagonist activity at human recombinant SST3 receptor expressed in CHO cells assessed as inhibition of SRIF14-induced cAMP accumulation; assay type: functional, cell-based
How it was run: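 cAMP-based functional assay with human recombinant sst3 receptors expressed in CHO cells; test agent's antagonism of SRIF-14 response measured, pKB derived; n = 6.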

[16] = Oral bioavailability in mouse at 3 mg/kg; assay type: ADME, organism-based; settings: in vivo
How it was run: (§1)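 Unlabelled drug given orally (3 mg/kg) and intravenously (1 mg/kg) to mice and rats; plasma quantified by LC–MS (LOQ 0.4 ng/ml); absolute bioavailability estimated from the two routes.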

[17] = Oral bioavailability in rat at 3 mg/kg; assay type: ADME, organism-based; settings: in vivo; how it was run: as §1
[18] = Apparent terminal half life in mouse plasma at 1 mg/kg, iv; assay type: ADME, organism-based; set-up: dose 1 mg/kg, route intravenous
How it was run: (§2)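 Unlabelled drug dosed intravenously at 1 mg/kg to mice and rats; plasma analysed by LC–MS (LOQ 0.4 ng/ml); apparent terminal half-life computed from plasma levels.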

[19] = Apparent terminal half life in rat plasma at 1 mg/kg, iv; assay type: ADME, organism-based; set-up: dose 1 mg/kg, route intravenous; how it was run: as §2
[20] = Ratio of drug level in brain to plasma in mouse at 3 mg/kg, po after 1 hr by LC-MS based method; assay type: ADME, organism-based; set-up: dose 3 mg/kg, route oral; settings: brain and plasma
How it was run: (§3)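 Mice and rats dosed orally at 3 mg/kg with unlabelled drug; plasma and brain sampled 1 h after dosing and analysed by LC–MS (LOQ 0.4 ng/ml plasma, 2 ng/g brain); brain/plasma ratio calculated.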

[21] = Ratio of drug level in brain to plasma in rat at 3 mg/kg, po after 1 hr by LC-MS based method; assay type: ADME, organism-based; set-up: dose 3 mg/kg, route oral; settings: brain and plasma; how it was run: as §3
[22] = Inhibition of CYP450; assay type: ADME
How it was run: (§4)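 Inhibition of the five principal human cytochrome P450 isoenzymes screened by a microplate-based, direct fluorometric assay.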

Cytochrome P450 2D6 = Cytochrome P450 2D6 (Homo sapiens, UniProt P10635); assay: Inhibition of CYP2D6; assay type: ADME; how it was run: as §4
V79 = assay: Genotoxicity against chinese hamster V79 cells by micronucleus test; assay type: toxicity, cell-based, Cricetulus griseus

T1 sequence (P32745 whole entry): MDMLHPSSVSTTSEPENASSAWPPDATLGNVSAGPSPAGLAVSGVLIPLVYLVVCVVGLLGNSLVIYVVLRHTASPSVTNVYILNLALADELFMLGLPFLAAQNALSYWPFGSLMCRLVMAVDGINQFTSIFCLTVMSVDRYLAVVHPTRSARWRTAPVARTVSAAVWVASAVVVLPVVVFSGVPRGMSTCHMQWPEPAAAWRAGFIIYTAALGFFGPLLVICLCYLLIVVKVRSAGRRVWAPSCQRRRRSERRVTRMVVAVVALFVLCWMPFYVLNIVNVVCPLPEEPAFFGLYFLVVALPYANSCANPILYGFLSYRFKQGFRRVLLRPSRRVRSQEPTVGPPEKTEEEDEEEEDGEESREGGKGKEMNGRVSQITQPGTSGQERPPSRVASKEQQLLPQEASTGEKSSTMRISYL
Cytochrome P450 2D6, sequence (P10635 whole entry): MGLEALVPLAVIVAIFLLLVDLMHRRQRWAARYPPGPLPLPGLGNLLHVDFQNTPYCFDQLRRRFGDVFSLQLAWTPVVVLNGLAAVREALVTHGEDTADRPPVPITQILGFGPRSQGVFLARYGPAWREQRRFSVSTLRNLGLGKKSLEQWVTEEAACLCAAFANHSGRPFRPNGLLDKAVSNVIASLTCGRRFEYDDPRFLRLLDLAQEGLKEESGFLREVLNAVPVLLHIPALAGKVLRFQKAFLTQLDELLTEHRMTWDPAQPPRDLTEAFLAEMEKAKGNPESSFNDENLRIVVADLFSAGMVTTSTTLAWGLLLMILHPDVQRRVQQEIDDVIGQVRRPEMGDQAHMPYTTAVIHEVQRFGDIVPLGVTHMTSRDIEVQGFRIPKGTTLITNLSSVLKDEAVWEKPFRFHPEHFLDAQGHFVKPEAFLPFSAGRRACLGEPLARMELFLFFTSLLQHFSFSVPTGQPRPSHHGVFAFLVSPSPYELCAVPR
Somatostatin receptor type 3 (Mus musculus, UniProt P30935), sequence (P30935 whole entry): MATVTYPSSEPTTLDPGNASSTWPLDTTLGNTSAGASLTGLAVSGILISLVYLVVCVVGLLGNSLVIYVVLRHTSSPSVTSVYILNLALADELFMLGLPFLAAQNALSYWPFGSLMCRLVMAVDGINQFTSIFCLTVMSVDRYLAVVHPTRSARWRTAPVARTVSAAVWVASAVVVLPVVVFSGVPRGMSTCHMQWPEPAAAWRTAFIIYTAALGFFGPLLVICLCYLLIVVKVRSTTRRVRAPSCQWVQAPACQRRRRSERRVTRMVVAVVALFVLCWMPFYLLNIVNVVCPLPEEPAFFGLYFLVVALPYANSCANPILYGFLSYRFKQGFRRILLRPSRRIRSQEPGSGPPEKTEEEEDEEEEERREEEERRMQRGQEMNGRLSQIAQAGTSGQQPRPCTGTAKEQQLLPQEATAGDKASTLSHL
Somatostatin receptor type 5, sequence (P35346 whole entry): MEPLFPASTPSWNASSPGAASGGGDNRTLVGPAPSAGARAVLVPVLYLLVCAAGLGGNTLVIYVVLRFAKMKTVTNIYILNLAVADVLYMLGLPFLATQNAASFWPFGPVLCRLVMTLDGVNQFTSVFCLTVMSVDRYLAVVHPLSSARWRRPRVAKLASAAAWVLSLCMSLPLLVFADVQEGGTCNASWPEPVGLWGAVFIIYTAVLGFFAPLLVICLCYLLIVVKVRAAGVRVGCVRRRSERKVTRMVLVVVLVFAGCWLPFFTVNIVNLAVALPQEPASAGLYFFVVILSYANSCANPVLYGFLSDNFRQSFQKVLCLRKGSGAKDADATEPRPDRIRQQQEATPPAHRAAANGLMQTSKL
Somatostatin receptor type 4, sequence (P31391 whole entry): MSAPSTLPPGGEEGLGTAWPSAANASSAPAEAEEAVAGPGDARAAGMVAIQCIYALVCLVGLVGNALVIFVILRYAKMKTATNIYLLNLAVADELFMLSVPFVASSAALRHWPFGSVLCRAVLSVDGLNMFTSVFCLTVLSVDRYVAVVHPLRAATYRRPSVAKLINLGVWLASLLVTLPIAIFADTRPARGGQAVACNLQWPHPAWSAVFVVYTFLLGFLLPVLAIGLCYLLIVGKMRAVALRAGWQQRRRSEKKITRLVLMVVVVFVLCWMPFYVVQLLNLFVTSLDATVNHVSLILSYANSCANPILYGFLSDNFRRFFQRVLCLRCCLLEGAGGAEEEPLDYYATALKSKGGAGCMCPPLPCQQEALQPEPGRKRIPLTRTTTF
Somatostatin receptor type 2 (Rattus norvegicus, UniProt P30680), sequence (P30680 whole entry): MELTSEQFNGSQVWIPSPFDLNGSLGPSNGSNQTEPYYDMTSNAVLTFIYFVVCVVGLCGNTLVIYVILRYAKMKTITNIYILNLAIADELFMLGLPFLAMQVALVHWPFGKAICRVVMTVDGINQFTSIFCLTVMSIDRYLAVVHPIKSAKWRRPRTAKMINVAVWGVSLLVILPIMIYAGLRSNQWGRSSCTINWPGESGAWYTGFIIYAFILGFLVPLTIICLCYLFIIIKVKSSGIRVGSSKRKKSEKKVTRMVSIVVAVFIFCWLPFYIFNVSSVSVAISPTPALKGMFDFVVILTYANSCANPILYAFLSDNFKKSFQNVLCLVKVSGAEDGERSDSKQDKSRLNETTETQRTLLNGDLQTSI
Somatostatin receptor type 2 (Homo sapiens, UniProt P30874), sequence (P30874 whole entry): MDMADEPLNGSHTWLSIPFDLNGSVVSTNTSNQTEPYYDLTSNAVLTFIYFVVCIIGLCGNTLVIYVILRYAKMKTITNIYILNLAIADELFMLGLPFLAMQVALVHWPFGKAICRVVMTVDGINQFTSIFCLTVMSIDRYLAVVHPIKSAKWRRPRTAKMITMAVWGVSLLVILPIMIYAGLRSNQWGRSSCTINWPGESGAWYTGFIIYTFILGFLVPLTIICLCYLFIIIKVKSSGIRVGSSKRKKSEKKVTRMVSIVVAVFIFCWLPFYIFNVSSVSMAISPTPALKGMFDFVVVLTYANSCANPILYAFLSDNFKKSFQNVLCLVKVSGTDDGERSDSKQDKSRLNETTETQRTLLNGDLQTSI
Somatostatin receptor type 1 (Rattus norvegicus, UniProt P28646), sequence (P28646 whole entry): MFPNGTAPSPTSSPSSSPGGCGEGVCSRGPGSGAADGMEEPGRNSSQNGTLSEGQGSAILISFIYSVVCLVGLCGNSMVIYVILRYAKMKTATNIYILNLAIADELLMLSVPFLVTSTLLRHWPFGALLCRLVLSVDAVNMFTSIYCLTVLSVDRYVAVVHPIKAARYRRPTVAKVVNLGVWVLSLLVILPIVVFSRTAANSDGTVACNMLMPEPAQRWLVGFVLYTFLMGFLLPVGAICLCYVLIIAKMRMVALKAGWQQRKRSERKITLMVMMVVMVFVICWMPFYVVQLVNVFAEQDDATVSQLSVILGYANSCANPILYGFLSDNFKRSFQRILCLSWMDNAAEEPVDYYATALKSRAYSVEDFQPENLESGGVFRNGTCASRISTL
D(2) dopamine receptor, sequence (P14416 whole entry): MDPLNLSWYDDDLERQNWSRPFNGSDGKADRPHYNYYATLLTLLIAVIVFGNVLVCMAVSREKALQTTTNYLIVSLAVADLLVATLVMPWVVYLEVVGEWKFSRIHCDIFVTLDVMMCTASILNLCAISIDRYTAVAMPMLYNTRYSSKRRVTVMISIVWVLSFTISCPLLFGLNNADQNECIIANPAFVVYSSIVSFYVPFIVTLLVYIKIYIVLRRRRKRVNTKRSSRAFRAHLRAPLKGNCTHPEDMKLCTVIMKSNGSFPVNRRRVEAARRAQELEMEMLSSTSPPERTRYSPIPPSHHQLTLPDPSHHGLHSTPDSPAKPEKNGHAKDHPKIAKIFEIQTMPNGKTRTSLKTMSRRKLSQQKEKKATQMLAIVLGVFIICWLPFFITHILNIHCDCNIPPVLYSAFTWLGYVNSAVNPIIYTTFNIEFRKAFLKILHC
Somatostatin receptor type 1 (Homo sapiens, UniProt P30872), sequence (P30872 whole entry): as the sequence (P28646 whole entry) above, with P8S, T11S, S16P, G20S, V25G, C26G, S32A, S45A, A385T, S389T counted along it

Kd [1]: 0.00708 µM
Kd [2]: 2.04 µM
Ratio (Homo sapiens [3]): > 100
Kd [4]: 0.589 µM
Kd [5]: 0.115 µM
Kd [6]: 4.57 µM
Kd [7]: 0.148 µM
Kd [8]: 1.12 µM
Ratio (Homo sapiens [9]): > 150
Ratio (Homo sapiens [10]): > 150
Ratio (Homo sapiens [11]): 21
Kd [12]: 0.0049 µM
Kd [13]: 0.427 µM
Kd [14]: 0.692 µM
Kd (D(2) dopamine receptor): 0.741 µM
pKb [15]: 7.88
bioavailability [16]: 15%
bioavailability [17]: 21%
half-life [18]: 1.5 h
half-life [19]: 5.6 h
Kp at 1 h [20]: 2.4
Kp at 1 h [21]: 0.4
IC50 [22]: > 10 µM
IC50 (Cytochrome P450 2D6): 6.5 µM
Compound: COc1ccc(C[C@H](C)CN2C[C@@H]3CCCC[C@@H]3[C@H](C(=O)N3CCN(c4ccc(F)c(F)c4)CC3)C2)cn1.O=C(O)/C=C/C(=O)O
Activity (V79): Non-toxic
